Test results reported in the EternaBench riboswitch data.

Tested on: MS2 coat protein
Assay: apparent Kd, MS2 coat protein; higher = weaker binding; RNA-MaP array; FMN 200 µM where present
Summary of the method: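 Binding was read on Illumina sequencing-chip clusters where stalled E. coli RNA polymerase had transcribed each design. A titration of SNAP-549-labelled MS2 coat protein began at 0.7 or 1.5 nM and doubled to 3 µM, once without ligand and once with constant ligand, in 100 mM Tris-HCl pH 7.5, 80 mM KCl, 4 mM MgCl2, BSA, DTT, yeast tRNA and Tween-20. The apparent Kd is the median of filtered per-cluster binding-curve fits, based on green signal normalised to red-channel RNA signal and control-cluster median Fmax.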

[1] = designed as: ON switch for flavin mononucleotide, no ligand
[2] = ligand present: flavin mononucleotide, designed as: ON switch for flavin mononucleotide
[3] = designed as: OFF switch for flavin mononucleotide, no ligand
[4] = ligand present: flavin mononucleotide, designed as: OFF switch for flavin mononucleotide

Sequence | apparent Kd [1] | apparent Kd [2] | apparent Kd [3] | apparent Kd [4]
UAUAUUUUUAUAGGAUAUGGAUAUGAUGCAUAUCCAGAAGGGUGAAUAUAAUAUUUUCUGUACAUGAGGAUCACCCAUGUUUAG | 116 nM | 46.9 nM | – | –
UGAGCCGGCACUGAGGAUAUUCAUAUUAAAACAUGAGGAUCACCCAUGUAGGCCAGAAGGCCUUGGGAGAAGGCAGGUCGGCUCA | 403 nM | 20.6 nM | – | –
CCAAGCUGUGUGAGGAUAUGCUGGUCGAAAGAUCAGCAGAAGGCACAUGAGGAUCACCCAUGUGAAAAGCUUGG | – | – | 18.3 nM | 50.9 nM
UCAGAUGUACAUGAGGAUCACCCAUGUCAUAUGCCCGUGACACAGGAUAUCCAGGAUAGGCCAAAGGAGAAGGGUGAUCCGCGG | 103 nM | 158 nM | – | –
UUGUAGUACGUAGGAUAUCAUUGAGGAUCACCCUGAGAAGGACGUGAGGACAUGAGGAUCACCCAUGUGGAUCACCCAUGUCAU | – | – | 329 nM | 231 nM
AUCAGCUCGUCAGGAUAUACGUCACUGCGUCAGCAGUGUGGUAAGAUCACAUGAGGAUCACCCAUGUAGAAGGUACGAGCUGAU | – | – | 8.6 nM | 13.8 nM
GAUUGACAUGAGGAUCACCCAUGUGAGGAUAUCGGCCGGACCUUGUUAGCUUCCAUCGCGAGAAGGUACAUAGG | – | – | 18.9 nM | 18.4 nM
GCAGGCGACCAGAAGGGUGACAUGAGGAUCACCCAUGUAGAUGUGUUCCCGCUUGGGAACCGUCCACAGGAUAUGGUUGGUUAU | 51.1 nM | 53.8 nM | – | –
GCCAACUUAUGAGGAUAUGGCACCUUAUUGGUGCCAGAAGGCAUGUCUAUUGACAUGAGGAUCACCCAUGUAUUAUAGUUGGCA | 715 nM | 159 nM | – | –
GCACUUAUAUUUGAACCGAUUCGAACAUGAGGAUCACCCAUGUAGGAUAUGCUAAAAGUUGUGAUGCAGAAGGACAUUAAGUGC | – | – | 5.44 nM | 6.74 nM
AGAUCCUGAGUCAGGAUAUAGAGGCGAAAGCCUGGCUAGAAGGGACAUGAGGAUCACCCAUGUGGGUUCGUGCC | – | – | 20.2 nM | 66.5 nM
ACUUCCCAGGAGAAGGGACAAGGCGGAGCCCGUACAUGAGGAUCACCCAUGUCAGGAUAUCCAUGCCGGAAGCUAACCCAGUUA | – | – | 6.42 nM | 10.1 nM
ACAUGUACAGAGGAUAUGCGCCUUGGCAACGGUGUAGAAGGCUGAACAUGAGGAUCACCCAUGUGCAAUCCAGC | – | – | 28.4 nM | 146 nM
AGUAACAGAGGAUAUACUAUUUUAUGUGUUUAUUGUUUUGAACAUGAGGAUCACCCAUGUAGAAGGCUGAAUAA | – | – | 24.4 nM | 28 nM
AGCUGUGGCCGAGGAUAUCAAGAACCAUGGAAAACCAUGGAACCUUGACAUGAGGAUCACCCAUGUGAGAAGGCGGUCUCAGCA | – | – | 14.4 nM | 11.7 nM
GCCAUCGUAUGAGGAUAUGGCACCGAAACGGUGCCAGAAGGCAUGUCGAUAGACAUGAGGAUCACCCAUGUAUUAUCGAUGGCA | 107 nM | 31.3 nM | – | –
AAAGCAACAUGAGGAUCACCCAUGUAGGAUAUCGCUAUUGUAAUCAUGAAACAUGAUUACAAUAGCGAGAAGGACAUAUGCUAA | – | – | 9.26 nM | 10.8 nM
GCCUCACAUGAGGAUCACCCAUGUCAGGAUAUAGGAGACGGCAGAAAUCCUGCCAUCGCUAGAAGGGACUGGCA | – | – | 23.9 nM | 105 nM

Sequence | apparent Kd [1] | apparent Kd [2] | apparent Kd [3] | apparent Kd [4]
GUCCGGCGUGUAGGAUAUGGAUCCGAUUAGGAUCCAGAAGGACAUGAGGAUCACCCAUGUACAUGUAAACAGUCAUCACCGGAU | – | – | 7.5 nM | 23.5 nM
UCCUUCUGUUGAGGAUAUGUAAGACAGCGGCUGCUAUGGCGACACGCUGAUACAGAAGGCAACAUGAGGAUCACCCAUGUUCAA | – | – | 19.2 nM | 145 nM
GGGUACAUCGGAGGAUAUCAUGUAAAUACAUGAGGAUCACCCAUGUCGAUGGAGACAUCGGAGAUUGAGAAGGCCGAUGUACCC | 178 nM | 9.58 nM | – | –
AUCAGCUCGUCAGGAUAUACGUCACUGCGUCAGCAGUGUGGUAAGAUCACAUGAGGAUCACCCAUGUAGAAGGGACGAGCUGAC | – | – | 14.2 nM | 306 nM
GUGUACAGAGGAUAUACAUGGGCAUGGAAACAUGCAUCUUCACAUGAGGAUCACCCAUGUAGAAGGCUGUACAC | – | – | 34.7 nM | 21.3 nM
GAUACACAUGAGGAUCACCCAUGUGAGGAUAUGCGUACGUUGUCCGUAGGCGACGUGCGCAGAAGGCGCGUGAG | – | – | 52.6 nM | 84 nM
UAUACUAGAUAGGAUAUACUUUAUUUUUUUUUCGUAGAAGGAUCUACAUGAGGAUCACCCAUGUUAACAGCAGU | – | – | 74.1 nM | 53.9 nM
GCACAUUUGUAAGGAUAUACUACAUGAGGAUCACCCAUGUGCAUGGAGAUUGUAGAAGGUACAGCAAUAUUGAUUAACGUUAUA | 134 nM | 77.2 nM | – | –
GGGUACAUCGGAGGAUAUCAUGUAAAUACAUGAGGAUCACCCAUGUCGAAGGAGACAUCGGAGAUUGAGAAGGCCGAUGUACCG | 87.7 nM | 579 nM | – | –
UGUCGGAGCAGAGGAUAUUACAUGAGGAUCACCCAUGUAUGAACCAAUAGCUGGAAACAGCAAUGUAAGAAGGCUGCUCGGACA | – | – | 12.6 nM | 187 nM
GCAGUGCGAGGAUAUACAUGAGGAUCACCCAUGUGAGAAUAAGAAGUGAGGAAGAAAAGUAGAAGGCGCGUUGG | – | – | 52.4 nM | 155 nM
CAUACACAUGAGGAUCACCCAUGUGAGGAUAUGCGUACGUUGUCCGUAGGCGACGUGCGCAGAAGGCGCAAGGU | – | – | 63.3 nM | 81 nM
GUAUAUAGUGUGAGGAUAUGCUGGUCCUUGGAUCAGCAGAAGGCACAUGAGGAUCACCCAUGUAGUUUAUUAUG | – | – | 19.7 nM | 78 nM
GACUGAUUGUAGAAGGUACUUGACAAUAUAUUUAAUUAUUGUAGACAUGAGGAUCACCCAUGUAGUAAGGAUAUACUUAUAACA | 18.4 nM | 9.96 nM | – | –
CUACCUUAUGAGAAGGCGAUUAUGAAACAUGAUCGAGGAUAUCAUGUAAACAUGAGGAUCACCCAUGUAUGGGUAUUAUGGUAA | 211 nM | 32.8 nM | – | –
GUUUCUAUAUGUUAUAUUUAACAGUCAGAAGGUGAUACUACGACAUGAGGAUCACCCAUGUAAUUCAAGGAUAUGAACUUAAUC | 1110 nM | 450 nM | – | –
AUGCUAGUGUGAGGAUAUUAUUGACAUGAGGAUCACCCAUGUGUGAGUCCAACAUGAGCUACAGUUAAGAAGGUACAUUAGCAU | – | – | 45.5 nM | 38.1 nM
AUCAGCUCGUCAGGAUAUACGUCACUUCGUCAGCAGUGUGGUAAGAUCACAUGAGGAUCACCCAUGUAGAAGGGACGAGCUGAU | – | – | 85.7 nM | 310 nM
